Each structure is given as a SMILES string. Calls of active or inactive are those of the source. The rule behind the calls is not given here.

We go through 15 molecules from ChEMBL document CHEMBL1156100, “Design and synthesis of a simplified inhibitor for XIAP-BIR3 domain” (Bioorg Med Chem Lett, 2009).

Assay [1] deals with T1, E3 ubiquitin-protein ligase XIAP (Homo sapiens, UniProt P98170). Kind of assay: Inhibition of XIAP BIR3 domain at 100 uM by competitive fluorescence polarization binding assay. In general terms: In fluorescence polarisation assays a small probe gives low polarisation when free and higher when bound to something large.
T1 sequence (P98170 whole entry, the tested form may be a part): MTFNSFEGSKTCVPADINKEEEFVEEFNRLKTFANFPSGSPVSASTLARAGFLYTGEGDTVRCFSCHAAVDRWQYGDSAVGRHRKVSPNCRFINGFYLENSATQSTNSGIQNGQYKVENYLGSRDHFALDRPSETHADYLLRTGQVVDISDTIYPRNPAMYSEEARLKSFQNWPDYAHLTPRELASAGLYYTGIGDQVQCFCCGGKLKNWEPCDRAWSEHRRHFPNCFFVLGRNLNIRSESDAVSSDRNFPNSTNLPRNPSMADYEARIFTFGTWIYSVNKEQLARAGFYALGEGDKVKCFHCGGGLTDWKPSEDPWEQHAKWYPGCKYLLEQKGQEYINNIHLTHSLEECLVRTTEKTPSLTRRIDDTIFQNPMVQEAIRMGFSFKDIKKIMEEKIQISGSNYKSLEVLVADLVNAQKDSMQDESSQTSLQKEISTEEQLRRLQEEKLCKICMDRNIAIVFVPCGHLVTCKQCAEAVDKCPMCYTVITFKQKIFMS
The target of assay [2] is T1, E3 ubiquitin-protein ligase XIAP. The assay is described as follows: Inhibition of XIAP BIR3 domain by competitive fluorescence polarization binding assay. In outline: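 Competitive fluorescence polarization displacement assay using the XIAP BIR3 domain, with BV6 run in parallel as the reference compound. Binding affinity is expressed as Ki.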
Assay [3] has the same target. The assay is described as follows: Inhibition of XIAP BIR3 domain at 10 to 100 uM by competitive fluorescence polarization binding assay relative to 1 uM BV6 control.
Assay [4] has the same target. The assay is described as follows: Inhibition of XIAP BIR3 domain at 10 to 100 uM by competitive fluorescence polarization binding assay.

Take `C[C@H](N)C(=O)Nc1nc2c(s1)CCCCC2C(=O)NCc1ccccc1` (stereo partly drawn): the outcome in assay [1] was inactive.

The term Ki denotes a dissociation constant, usually derived from enzyme kinetics or from competition with a known ligand. `CN[C@@H](C)C(=O)Nc1nc2c(s1)CC[C@H]2C(=O)N[C@@H]1CCCc2ccccc21` had an inhibition constant (Ki) in assay [2] of 5.58 µM. Further, in assay [3], the outcome was Active. In the case of `C[C@H](N)C(=O)Nc1nc2c(s1)CCC2C(=O)NCc1ccccc1` (stereo partly drawn), in assay [4], the outcome was Active.

Take `C[C@H](N)C(=O)Nc1nc2c(s1)CCCCC2C(=O)NC(c1ccccc1)c1ccccc1` (stereo partly drawn): the result in assay [1] was inactive. `CN[C@@H](C)C(=O)Nc1nc2c(s1)CC[C@H]2C(=O)N[C@H]1CCCc2ccccc21`: in assay [3], the outcome was inactive. For `CN[C@@H](C)C(=O)Nc1nc2c(s1)CCCCC2C(=O)NC(c1ccccc1)c1ccccc1` (stereo partly drawn), the outcome in assay [1] was inactive.

For the molecule `C[C@H](N)C(=O)Nc1nc2c(s1)CCC2C(=O)NC1CCCc2ccccc21` (stereo partly drawn), the outcome in assay [4] was Active. On to `CN[C@@H](C)C(=O)Nc1nc2c(s1)CCCCC2C(=O)NC1CCCc2ccccc21` (stereo partly drawn), for which the outcome in assay [1] was inactive. For `CN[C@@H](C)C(=O)Nc1nc2c(s1)CCC2C(=O)NC(c1ccccc1)c1ccccc1` (stereo partly drawn), in assay [4], the outcome was Active.

On to `C[C@H](N)C(=O)Nc1nc2c(s1)CCCCC2C(=O)NC1CCCc2ccccc21` (stereo partly drawn), for which the outcome in assay [1] was inactive.

For `CN[C@@H](C)C(=O)Nc1nc2c(s1)CCCCC2C(=O)NCc1ccccc1` (stereo partly drawn), the outcome in assay [1] was inactive. `C[C@H](N)C(=O)Nc1nc2c(s1)CCC2C(=O)NC(c1ccccc1)c1ccccc1` (stereo partly drawn): the outcome in assay [4] was Active. For `CN[C@@H](C)C(=O)Nc1nc2c(s1)CC[C@@H]2C(=O)NC1CCCc2ccccc21` (mixture of isomers), the result in assay [3] was inactive. Regarding `CN[C@@H](C)C(=O)Nc1nc2c(s1)CCC2C(=O)NCc1ccccc1` (stereo partly drawn), the result in assay [4] was Active. `CN[C@@H](C)C(=O)Nc1nc2c(s1)CCC2C(=O)NC1CCCc2ccccc21` (mixture of isomers): in assay [4], the result was Active. This molecule had a Ki in assay [2] of 37 µM. For the same molecule, the outcome in assay [3] was inactive.
